# Rows were chosen to be rich in hits. Some 3.5% of all compounds tested hit in one or more screens of this group.
# PglD DTNB – blocks C. jejuni PglD acetyltransferase activity; purified PglD enzyme, DTNB colorimetric CoA detection; inhibition, % at 12.5 µM; AID 602405; actives 0.098% (n = 360,000); in the data active = inhibition above about 16%, passing the limit was not always enough; inconclusive = no clear call, values can overlap the other calls
# DENV2 CPE – inhibitors of DENV2 cytopathic effect; DENV2-infected cells, cytopathic effect rescue, plate reader; CPE inhibition, % at 9.99 µM; actives 1.7% (n = 350,000); in the data active = CPE inhibition above about 20%, passing the limit was not always enough; inconclusive = no clear call, values can overlap the other calls; tested in BHK-21 cells;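 also: 0% = median of neutral control wells and 100% = median of positive control wells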
# PGC1a acetyl inh – lowers PGC1a acetylation signal in U2OS cells; AlphaScreen anti-acetyl-lysine; with virally co-expressed GCN5 acetyltransferase; inhibition, % at 15.6 µM; actives 0.17% (n = 350,000); AID 651687;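 active = every replicate shows inhibition of at least 40%; inconclusive = mean inhibition at least 40% but some replicate below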;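 also: 0% = neutral control wells and 100% = positive control wells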
# FN deposition inh – fibronectin deposition inhibition; AH1F fibroblasts, Alexa488-fibronectin deposition fluorescence, overnight; inhibition, % at 12.6 µM; actives 0.086% (n = 350,000);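 active = mean inhibition across replicates of 30% or more, regardless of how many single replicates reach that level; inconclusive = mean under 30% yet at least half of replicates reach 30%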;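 also: positive control wells lacked labelled fibronectin entirely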
#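 Test system: AH1F fibroblast monolayer depositing Alexa488-labelled fibronectin into matrix. Input: 10000 cells per well. Technique: fluorescence, ex 485 nm, em 525 nm. Buffer or medium: DMEM plus 2% serum, read in PBS. Timing: 1 h cell adhesion before compound, then overnight fibronectin incubation. Compound: single dose, pinned. Read-out basis: inhibition from reduced deposited-fibronectin fluorescence.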
# Ecoli rRNA inh – selective bacterial rRNA inhibition in E. coli; E. coli WT GFP vs humanized-ribosome RFP mutants, fluorescence, 24 h; hits give low values; DMSO median 0, no signal -100; GFP signal change (wild-type ribosome), % (test concentration not listed); actives 1.6% (n = 350,000); AID 720706;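 active = significant combined selectivity score with lowered wild-type GFP, culture density cut under 30%, mutant RFP and density less affected; inactive = any of these conditions unmet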
# Env fusion inh – inhibitors of HIV Env-mediated cell fusion | AID 651610 | actives 1.1% (n = 360,000) | HeLa-JRFL Env/CEM21 cell fusion, luciferase | inhibition, % at 12.3 µM;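 active = mean replicate inhibition score of at least 50 and every replicate individually at or above 50; inconclusive = only one of the two criteria met; inactive = mean below 50 and not all replicates reaching 50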;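 also: 0% = plate neutral controls and 100% = maraviroc near 300 nM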
# HepG2 tox – HepG2 cell cytotoxicity; activity change, negative = cytotoxicity, unspecified at 26 µM; shares compounds with Ecoli rRNA inh; 30 tested, under 10 active; HepG2 viability, ATP luminescence, 72 h;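 active = compounds whose fitted half-maximal signal-loss concentration is at most twice their highest valid dose; inconclusive = flat curve with 30 to 70% signal loss, or poor fit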
# AID977621 – wild-type E. coli growth inhibition versus H69 humanized strain – H69 mutant RFP, wild-type GFP, cherry-pick, dose response. activity change, negative = inhibition at 50 µM. 1,900 tested, under 10 active. fluorescence, 24 h. shares compounds with Ecoli rRNA inh;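 active = Wild-type ribosome reporter drop at least double the humanized mutant ribosome reporter drop, growth loss under a set limit; inconclusive = no clear call, values can overlap the other calls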;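 also: wild-type GFP and H69 mutant RFP strains grown together 50/50 in each well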
# AID977628 – E. coli growth inhibition, wild-type GFP versus h24 humanized RFP strain, dose response, h24 mutant RFP vs wild-type GFP, cherry-pick | E. coli WT GFP strain growth, fluorescence, 24 h | 1,900 tested, under 10 active | AID 977628 | activity change, negative = inhibition at 50 µM | shares compounds with Ecoli rRNA inh;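 active = compound lowering the normal-ribosome reporter at least twice as much as the humanized-ribosome reporter, growth loss under a set limit; inconclusive = no clear call, values can overlap the other calls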;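 also: wild-type GFP and h24 humanized RFP strains co-cultured 1 to 1 per well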
# Numbers without * were called inactive; u = inconclusive; x = not tested or not shown; [ ] = remark or other dose.
SMILES,PglD DTNB,DENV2 CPE,PGC1a acetyl inh,FN deposition inh,Ecoli rRNA inh,Env fusion inh,AID977621,AID977628,others
O=[N+]([O-])c1ccccc1CN1CCN(S(=O)(=O)c2ccccc2)CC1,x,7,-5,-5,-25*,-56,u,u,
COc1ccc(CNC(=O)Cc2cn(C)c3ccccc23)c(OC)c1,-4,8,-6,-2,-24*,3,-1.1,-6.3,
CC1CCCC(NC(=O)COC(=O)Cc2c[nH]c3ccccc23)C1C (centres undefined),x,-4,16,6,-29*,2,-14,-13,
Cc1cc(C(=O)COC(=O)c2ccc(O)cc2)c(C)n1CC(F)(F)F,0,-2,4,2,-20*,-146,-11,-4.5,
Cc1ccc2oc(=O)n(CC(=O)OCCC(C)C)c2c1,6,4,-9,0,-18*,11,-14,-2.5,
CC(C)CC#Cc1ccc2c(c1)O[C@H](CN(C)C(=O)c1ccncc1)[C@@H](C)CN([C@H](C)CO)S2(=O)=O,6,-2,4,-3,-2,-28[16.7 µM],x,x,
COc1ccc2c3c([nH]c2c1)[C@@H](CO)N(C(=O)CC1CC1)CC31CCN(C(=O)CC2CC2)CC1,x,-3,9,x,-3,x,x,x,
CCN(CC)CCn1c2ccccc2c2nc3ccc([N+](=O)[O-])cc3cc21,-6,-17,-7,-5,-25*,-183,x,x,HepG2 tox=3
Cc1c(C(=O)O)sc2nc(CSc3ncc(C(F)(F)F)cc3Cl)[nH]c(=O)c12,x,5,0,2,-33*,-6,x,x,HepG2 tox=21
COCC(=O)N(C)C[C@H]1Oc2cc(C#C[C@H](C)O)ccc2S(=O)(=O)N([C@H](C)CO)C[C@H]1C,-1,-5,12,1,3,7[16.7 µM],x,x,
CC(=O)Nc1ccc(NC(=O)c2ccc(Cn3cc(Cl)cn3)cc2)cc1,x,-5,x,x,3,27,x,x,
O=C(C[C@@H]1CC[C@H]2[C@@H](COC[C@@H](O)CN2C(=O)Nc2ccc(Cl)cc2)O1)NCC1CC1,2,-2,-6,-1,-17,x,x,x,
C[C@H]1CCCCO[C@@H](CN(C)CC2CCCCC2)[C@@H](C)CN([C@@H](C)CO)C(=O)c2cc(NC(=O)C3CCCCC3)ccc2O1,0,-5,8,x,3,18[16.7 µM],x,x,
CO[C@@H](CN(C)C(=O)c1ccccc1F)[C@H](C)CN([C@H](C)CO)S(=O)(=O)c1ccc(C)cc1,2,3,-12,-7,0,x,x,x,
CN(C)S(=O)(=O)c1cccc(C(=O)OCC(=O)c2ccc3c(c2)NC(=O)CO3)c1,3,2,4,x,-27*,x,-9.3,-9.2,
C[C@@H]1CCCCO[C@@H](CN(C)C)[C@H](C)CN([C@@H](C)CO)C(=O)c2cc(NS(C)(=O)=O)ccc2O1,1,1,-3,-1,1,-12[16.7 µM],x,x,
Cc1cccc(NC(=O)CN(C)S(=O)(=O)c2cccs2)c1,-5,16,x,x,-27*,x,-15,u,
COc1ccc(Nc2nc(N)c([N+](=O)[O-])c(N3CCCC3)n2)cc1,-9,-2,-3,17,-21*,3,5.7,-5.5,
CCCn1c(NCc2ccc3c(c2)OCO3)nc2ccccc21,x,5,-18,x,-22*,x,x,u,
Cc1c(CC(=O)NCCC(=O)O)c(=O)oc2cc3occ(-c4ccccc4)c3cc12,0,3,x,2,-22,6,x,x,
OC(COc1ccc(Cl)cc1)CN1CCN(c2ccccn2)CC1 (centres undefined),x,2,1,0,-22*,2,x,-6.8,
Cc1ccc(-c2c(=O)n(O)c3ccccc3[n+]2[O-])cc1,-3,-2,-5,10,-17*,-12,-5.6,u,
CS(=O)(=O)N1C[C@@H]2C(c3ccc(Br)cc3)[C@H](C1)N2Cc1ccc(F)cc1 (some centres undefined),x,x,x,-4,-13,x,x,x,
